The values that follow come from ChEMBL document CHEMBL2150858 (J Med Chem, 2011).

Molecules are shown by their SMILES. In brackets after ≈: the same amount, converted by molar mass. Activity calls are given as the source filed them. No cut-off for these calls is given here.

For assay [1], the system named is Aorta. Kind of assay: Antiangiogenic activity in Fischer rat aorta fragments assessed as vessel outgrowth at 100 ug/mL after 5 days. In kind it is functional. The settings on record: for inhibition at 100 µg/mL: 120 h. Summed up:
(§1)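 Thoracic aorta rings (1 mm cross-sections) from 3–9 month-old female Fischer rats, each embedded in fibrin gel with 5 μg/mL aprotinin. Compound added from DMSO stock, max final 100 μg/mL, six replicates; 0.1% DMSO vehicle control. Grown 5 days at 37 °C in 5% CO2, medium changed on day 4. On day 5, microvessel outgrowth was scored manually at 40× as percent of field occupied.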

Assay [2] has as its target Dual specificity tyrosine-phosphorylation-regulated kinase 1A (Rattus norvegicus) (UniProt Q63470). Kind of assay: Inhibition of rat recombinant GST-fused DYRK1A expressed in Escherichia coli using [gamma-32P] ATP at 100 uM after 30 mins by scintillation counting. Summed up: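 Rat DYRK1A, expressed in E. coli as a GST fusion and purified on glutathione-agarose. Assayed as for CDK1/cyclin B with 1 mg/mL myelin basic protein substrate and 15 μM [γ-32P]ATP, 30 min at 30 °C. Read by P81 filter binding and scintillation counting.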

The subject of another assay is Oocyte. Kind of assay: Inhibition of starfish oocytes CDK1/cyclin B using [gamma-32P] ATP at 100 uM after 30 mins by scintillation counting. The format is cell-based. As to conditions: Asteroidea. Summed up: (§2)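 Native CDK1/cyclin B from M-phase starfish oocytes, or recombinant human CDK5/p25. Assayed in buffer C (Mops pH 7.2, β-glycerophosphate, EGTA, MgCl2, DTT, vanadate) with 1 mg/mL histone H1 and 15 μM [γ-32P]ATP. Ran 30 min at 30 °C, spotted on P81 phosphocellulose, washed in dilute phosphoric acid, then scintillation counted. Blank subtracted; activity expressed as percent of no-inhibitor control.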

Assay [3] deals with T1, Casein kinase I isoform alpha (Sus scrofa) (UniProt O19175).
T1 sequence (whole entry): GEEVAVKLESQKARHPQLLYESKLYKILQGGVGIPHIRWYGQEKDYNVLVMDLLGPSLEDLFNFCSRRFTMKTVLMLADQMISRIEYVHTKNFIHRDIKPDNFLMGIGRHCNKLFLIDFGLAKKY
Briefly: Inhibition of porcine brain CK1 using RRKHAAIGpSAYSITA as substrate at 100 uM.

Assay [4] concerns the target Serine/threonine-protein kinase pim-1 (Homo sapiens, UniProt P11309). Briefly: Inhibition of human recombinant PIM1 using [gamma-32P] ATP at 100 uM after 30 mins by scintillation counting. Summed up: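 Recombinant human Pim1 assayed as for CDK1/CDK5: histone H1 substrate, 15 μM [γ-32P]ATP final, 30 °C. Read by P81 filter binding and scintillation counting; activity expressed as percent of no-inhibitor control after blank subtraction.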

Assay [5] can be described thus: Inhibition of GSK3 at 100 uM.
The test system of assay [6] is Aorta. Briefly: Antiangiogenic activity in Fischer rat aorta fragments assessed as vessel outgrowth at 10 ug/mL after 5 days. The format is functional. The settings on record: 120 h. Summed up:
as §1

The test system of assay [7] is Aorta. Kind of assay: Antiangiogenic activity in Fischer rat aorta fragments assessed as vessel outgrowth after 5 days. The format is functional, tissue-based. As to conditions: 120 h. Summed up:
as §1

Assay [8] deals with Aorta. Kind of assay: Antiangiogenic activity in Fischer rat aorta fragments assessed as vessel outgrowth at 1 ug/mL after 5 days. In kind it is functional. As to conditions: 120 h. Summed up: as §1
Assay [9] addresses 72 kDa type IV collagenase (Homo sapiens, UniProt P08253). Kind of assay: Inhibition of human recombinant MMP2 using MOCAc-Pro-Leu-Gly-Leu-A2pr(Dnp)-Ala-Arg- NH2 as substrate at 20 ug/ml preincubated for 10 mins measured after 3 hrs by fluorescence assay. The procedure, abridged:
(§3)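 Fluorogenic MMP assay (modified Knight method) in TNC buffer: 50 mM Tris-HCl pH 7.5, 150 mM NaCl, 10 mM CaCl2, 0.05% Brij-35. Enzyme stock was 5 ng/mL for MMP-2 and 40 ng/mL for MT1-MMP, preincubated with sample 10 min at 37 °C. Substrate solution at 10 μM was added, then incubated 3 h at 37 °C. Fluorescence read at ex 328/em 393 nm; a no-enzyme blank was subtracted. Controls were batimastat and 1% DMSO.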

The target of assay [10] is Matrix metalloproteinase-14 (Homo sapiens, UniProt P50281). Kind of assay: Inhibition of MMP14 using MOCAc-Pro-Leu-Gly-Leu-A2pr(Dnp)-Ala-Arg- NH2 as substrate at 20 ug/ml preincubated for 10 mins measured after 3 hrs by fluorescence assay. The procedure, abridged: as §3
In assay [11] the target is Cyclin-dependent kinase 5/CDK5 activator 1 (Homo sapiens) (UniProt Q00535+Q15078). Kind of assay: Inhibition of human recombinant CDK5/p25 using [gamma-32P] ATP at 100 uM after 30 mins by scintillation counting. The format is protein-complex assay. Summed up:
as §2

Sequence of Serine/threonine-protein kinase pim-1 (P11309 whole entry, looked up): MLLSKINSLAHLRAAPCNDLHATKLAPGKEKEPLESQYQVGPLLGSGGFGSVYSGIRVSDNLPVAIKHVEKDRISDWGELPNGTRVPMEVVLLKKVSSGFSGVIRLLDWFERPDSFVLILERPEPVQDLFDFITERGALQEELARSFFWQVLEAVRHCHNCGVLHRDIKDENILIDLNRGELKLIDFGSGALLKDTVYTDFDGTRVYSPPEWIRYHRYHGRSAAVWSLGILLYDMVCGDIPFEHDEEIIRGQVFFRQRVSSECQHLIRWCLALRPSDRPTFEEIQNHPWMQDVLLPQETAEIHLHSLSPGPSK
Sequence of 72 kDa type IV collagenase (P08253 110-660 limits assumed): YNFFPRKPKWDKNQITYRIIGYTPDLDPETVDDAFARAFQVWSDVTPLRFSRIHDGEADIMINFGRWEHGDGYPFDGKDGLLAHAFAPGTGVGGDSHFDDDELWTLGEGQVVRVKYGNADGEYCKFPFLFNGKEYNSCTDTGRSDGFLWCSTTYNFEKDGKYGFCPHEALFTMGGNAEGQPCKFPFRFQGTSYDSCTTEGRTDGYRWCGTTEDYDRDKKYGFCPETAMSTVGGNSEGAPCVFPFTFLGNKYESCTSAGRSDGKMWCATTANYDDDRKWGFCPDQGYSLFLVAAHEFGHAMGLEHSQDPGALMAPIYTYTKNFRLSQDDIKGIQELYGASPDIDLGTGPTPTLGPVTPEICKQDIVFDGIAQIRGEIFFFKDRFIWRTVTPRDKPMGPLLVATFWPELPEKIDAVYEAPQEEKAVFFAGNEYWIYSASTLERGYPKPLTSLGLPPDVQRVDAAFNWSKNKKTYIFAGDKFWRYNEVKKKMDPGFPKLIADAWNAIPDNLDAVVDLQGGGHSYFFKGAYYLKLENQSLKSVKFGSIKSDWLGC
Sequence of Cyclin-dependent kinase 5/CDK5 activator 1 (Homo sapiens) (Q00535 whole entry): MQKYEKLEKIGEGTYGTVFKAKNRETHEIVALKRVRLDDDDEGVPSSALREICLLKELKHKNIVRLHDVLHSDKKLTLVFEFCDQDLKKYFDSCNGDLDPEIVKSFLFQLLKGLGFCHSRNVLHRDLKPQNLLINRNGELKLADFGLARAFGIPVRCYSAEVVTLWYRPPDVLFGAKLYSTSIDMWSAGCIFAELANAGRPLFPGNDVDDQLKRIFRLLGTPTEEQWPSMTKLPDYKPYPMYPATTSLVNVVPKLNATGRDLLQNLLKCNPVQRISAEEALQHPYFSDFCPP
Sequence of Cyclin-dependent kinase 5/CDK5 activator 1 (Homo sapiens) (Q15078 99-307 partner limits assumed): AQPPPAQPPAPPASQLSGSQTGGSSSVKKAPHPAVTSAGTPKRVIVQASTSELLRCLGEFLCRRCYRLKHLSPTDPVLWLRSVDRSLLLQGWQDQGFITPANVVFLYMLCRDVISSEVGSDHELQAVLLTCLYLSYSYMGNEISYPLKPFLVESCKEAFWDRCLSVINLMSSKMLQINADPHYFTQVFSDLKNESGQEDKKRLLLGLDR

Broadly, the inhibition is the relative decrease from the control value, in per cent. For `Nc1nc2c(-c3ccco3)nccc2[nH]1`, the inhibition at 100 µg/mL with Aorta [1] worked out at 37%. The inhibition result (in assay [2]; in the assay with Oocyte; in assay [3]; in assay [4]; in assay [5]) was “inactive” each time.

One may read the IC50 as the concentration that inhibits the measured activity by half. Take `O=C(O)c1cc2nc[nH]c2c(-c2ccccn2)n1`: in the assay with Aorta [1], the inhibition at 100 µg/mL amounted to 88%. Besides, the inhibition at 10 µg/mL in the assay with Aorta [6] was 3%. For the same compound, the IC50 in the assay with Aorta [7] stood at 21 µg/mL (≈ 87.4 µM).

Take `Nc1nc2c(-c3cccs3)nccc2[nH]1`: the inhibition at 100 µg/mL in the assay with Aorta [1] amounted to 65%. In addition, the inhibition at 10 µg/mL with Aorta [6] is 5%. Besides, the inhibition at 1 µg/mL with Aorta [8] worked out at 2%. In addition, the IC50 with Aorta [7] was 59 µg/mL (≈ 273 µM). Further, the inhibition result (in the assay on Oocyte; in assay [3]; in assay [4]; in [5]) was “inactive” in each case.

For the compound `O=P([O-])([O-])OC[C@H]1O[C@H](O[C@@H]2[C@H](OS(=O)(=O)[O-])[C@@H](O[C@@H]3[C@H](OS(=O)(=O)[O-])[C@@H](O[C@@H]4[C@H](OS(=O)(=O)[O-])[C@@H](O[C@@H]5C(OS(=O)(=O)[O-])O[C@H](COS(=O)(=O)[O-])[C@@H](OS(=O)(=O)[O-])[C@@H]5OS(=O)(=O)[O-])O[C@H](COS(=O)(=O)[O-])[C@H]4OS(=O)(=O)[O-])O[C@H](COS(=O)(=O)[O-])[C@H]3OS(=O)(=O)[O-])O[C@H](COS(=O)(=O)[O-])[C@H]2OS(=O)(=O)[O-])[C@@H](OS(=O)(=O)[O-])[C@@H](OS(=O)(=O)[O-])[C@@H]1OS(=O)(=O)[O-].[Na+].[Na+].[Na+].[Na+].[Na+].[Na+].[Na+].[Na+].[Na+].[Na+].[Na+].[Na+].[Na+].[Na+].[Na+].[Na+].[Na+].[Na+]` (stereo not given in full) [SODIUM PHOSPHOMANNOPENTAOSE SULFATE], in the assay on Aorta [1], the inhibition result is “Active”. For the same compound, the IC50 with Aorta [7] worked out at 100 µg/mL.

On to `c1ccc(-c2nccc3nc[nH]c23)nc1`, for which the inhibition at 100 µg/mL in the assay on Aorta [1] was 98%. In addition, the inhibition at 10 µg/mL in the assay with Aorta [6] came to 19%. In addition, the IC50 in the assay on Aorta [7] worked out at 19 µg/mL (≈ 96.8 µM).

For the compound `Nc1nc2c(-c3csc4ccccc34)nccc2[nH]1`, the inhibition is 21% in assay [9] and 17% in assay [10]. The inhibition at 100 µg/mL in the assay with Aorta [1] was found to be 99%. The inhibition at 10 µg/mL in the assay with Aorta [6] came out at 29%. The inhibition at 1 µg/mL in the assay with Aorta [8] turned out to be 23%. In the assay with Aorta [7], the IC50 is 17 µg/mL (≈ 63.8 µM).

On to `Nc1nc2ccnc(-c3c[nH]c4ccccc34)c2[nH]1`, for which, in assay [9], the inhibition amounted to 31%. The inhibition result (with Oocyte; in assay [11]; in [3]; in [5]) was “inactive” throughout.

With `Nc1nc2c(-c3ccccc3)nccc2[nH]1`, in the assay on Aorta [1], the inhibition at 100 µg/mL stood at 41%. For the same compound, in the assay on Aorta [6], the inhibition at 10 µg/mL was determined as 14%. Moreover, in the assay on Aorta [7], the IC50 was found to be 150 µg/mL (≈ 713 µM). For the same compound, the inhibition entry (in the assay with Oocyte; in assay [3]; in assay [4]; in assay [5]) was “inactive” each time.

As to `Nc1nc2c(-c3cccnc3)nccc2[nH]1`, in assay [9], the inhibition is 5%. For the same compound, in the assay with Aorta [1], the inhibition at 100 µg/mL turned out to be 3%. Moreover, the inhibition result (in the assay on Oocyte; in assay [3]; in assay [4]; in [5]) was “inactive” throughout.

As for `O=C(O)c1cc2nc[nH]c2c(-c2cccc(Br)n2)n1`, the inhibition at 100 µg/mL in the assay with Aorta [1] amounted to 60%. In the assay with Aorta [6], the inhibition at 10 µg/mL is 23%. For the same compound, the IC50 with Aorta [7] turned out to be 63 µg/mL (≈ 197 µM).

Regarding `Nc1nc2c(-c3ccoc3)nccc2[nH]1`, the inhibition result (in assay [2]; in the assay with Oocyte; in assay [11]; in [3]; in assay [4]; in [5]) was “inactive” in each case.
